LEDGF integ inh: blockers of LEDGF/p75-dependent integrase strand transfer – biochemical, TR-FRET, high throughput, primary screen. 0.64% of 370,000 active. inhibition, % at 3.7 µM. TR-FRET IN-LEDGF/p75 DNA integration, Eu/Cy5. AID 743269, 2014. HIV-1 integrase (with human LEDGF/p75);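 active = inhibition above the screen-wide mean plus 3 SD, cut at about 13% in these data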;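 note: signal is the Cy5 over europium emission ratio at 671 and 618 nm; 0% = plate median of compound wells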
UHRF1 binding: UHRF1 methylated DNA binding inhibitors, primary screen, counter-screen for MBD2 inhibitor project, biochemical, TR-FRET, human UHRF1, single concentration; E3 ubiquitin-protein ligase UHRF1 (Homo sapiens), Q96T88; UHRF1 binding to methylated oligo; inhibition, % at 4.4 µM; 0.75% of 370,000 active; in the data active = inhibition above about 21%;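 note: UHRF1 SRA domain binding a hemimethylated CpG hairpin DNA probe; 0% = median of test compound wells and 100% = reference inhibitor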
TDP2 inh: human TDP2 enzyme inhibitors, primary screen, biochemical, epi absorbance, recombinant enzyme. Tyrosyl-DNA phosphodiesterase 2 (Homo sapiens), O95551. inhibition, % at 12.8 µM. T5PNP hydrolysis, p-nitrophenol absorbance 415 nm. 0.34% of 370,000 active;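 active = inhibition above the mean of all tested compounds plus 3 SD, set per campaign, cut at about 25% in these data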;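 note: 0% = DMSO with enzyme and 100% = buffer with substrate but no TDP2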
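Test system: human TDP2 enzyme; Input: 120 nM TDP2 per well; Buffer or medium: Mg2+-containing Tris-HCl buffer, pH 7.5; Reagent: 5 mM T5PNP; Dosing: 12.8 µM single point, 1% DMSO; Incubation: reaction 2 h, 37 °C; Detection: p-Nitrophenol epi absorbance; Read-out: % inhibition relative to enzyme-containing and enzyme-free wells; Replicates: single well per compound.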
PRMT1 inh: PRMT1 methyltransferase inhibitors, primary screen, biochemical, fluorescence polarization | AID 652257, 2013 | Protein arginine N-methyltransferase 1 (Homo sapiens), Q99873 | inhibition, % at 2.79 µM | recombinant PRMT1, activity-based probe fluorescence polarization | 1.3% of 370,000 active;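 active = inhibition above about 21% made by adding two undisclosed values, limit read from the data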
Target sequence (Q99873 whole entry, looked up): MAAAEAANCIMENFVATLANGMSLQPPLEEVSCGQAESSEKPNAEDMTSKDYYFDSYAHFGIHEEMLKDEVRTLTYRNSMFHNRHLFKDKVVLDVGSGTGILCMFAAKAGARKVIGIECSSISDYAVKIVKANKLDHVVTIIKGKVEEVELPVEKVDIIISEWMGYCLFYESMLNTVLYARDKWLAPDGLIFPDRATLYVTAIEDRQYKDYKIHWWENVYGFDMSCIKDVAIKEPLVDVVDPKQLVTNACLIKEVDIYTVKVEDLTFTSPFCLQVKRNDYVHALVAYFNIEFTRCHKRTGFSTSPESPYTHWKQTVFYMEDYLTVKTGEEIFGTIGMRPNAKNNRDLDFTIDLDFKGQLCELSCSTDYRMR
MBD2 DNA inh: inhibitors of MBD2 binding to methylated DNA, primary screen, biochemical, TR-FRET, DNA-binding domain, human; Methyl-CpG-binding domain protein 2 (Homo sapiens), Q9UBB5; MBD2 binding to methylated oligonucleotide; inhibition, % at 4.4 µM; 0.31% of 370,000 active; AID 686964, 2013; in the data active = inhibition above about 13%
SIAE inh: human SIAE inhibitors, primary screen, biochemical, fluorescence polarization, FP-Rh probe, 1536-well HTS; SIAE FP-Rh probe binding; inhibition, % at 9.66 µM; 0.69% of 370,000 active;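 active = inhibition above a cutoff: mean of compounds within the control limits plus 3 SD of those, cut at about 17% in these data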;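 note: 0% = plate median of compound wells and 100% = probe without SIAE protein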
TDP2 inh conf: human TDP2 enzyme inhibitors, retest, confirmation, biochemical, epi absorbance, recombinant enzyme. shares compounds with TDP2 inh. 22% of 1,100 active. AID 743263, 2014. absorbance read-out. inhibition, % at 12.8 µM; in the data active = inhibition above about 25%;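 note: 0% = vehicle with enzyme and 100% = no enzyme buffer only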
* hit, by the source's call; . = no result given. Only some compounds are listed: those with a hit (about 3.3% of all), similar ones and a draw of the others.

SMILES	LEDGF integ inh	UHRF1 binding	TDP2 inh	PRMT1 inh	MBD2 DNA inh	SIAE inh	TDP2 inh conf
Cc1ccccc1CN1CCN(C(=O)c2ccc(F)cc2)CC1	3	-1	29*	2	1	2	11
O=C(c1cc(-c2ccc(Cl)cc2)nc2ccccc12)N1CCN(c2ncccn2)CC1	-2	1	8	5	-1	-3	.
COc1cccc(C(C[N+](=O)[O-])c2c(C)[nH]n(-c3ccccc3)c2=O)c1 (stereo not drawn)	1	-9	28*	-1	-8	5	21
O=C(c1cc(S(=O)(=O)N2CCCC2)c(Cl)cc1Cl)N1CCCC1	1	1	12	-2	1	1	.
Cc1nnc(SCc2ccccc2)n(N)c1=O	0	2	58*	1	2	0	-4
COc1ccc(NS(=O)(=O)c2cccc(C(=O)NCC3(N4CCOCC4)CCCCC3)c2)cc1	-3	3	-2	0	5	-3	.
O=C1CC(N2CCOCC2)=NN1c1ccc([N+](=O)[O-])cc1	3	4	65*	3	-6	11	6
Cc1cc(=O)n(CCCc2ccccc2)[nH]1	1	-6	37*	4	-5	7	6
CCC(NC(=O)c1cccc2c1C(=O)N(Cc1cccnc1)C2)c1ccccc1 (stereo not drawn)	4	1	-9	-4	2	-1	.
COc1cccc(NC(=O)N2CCCC2C(=O)NC23CC4CC(CC(C4)C2)C3)c1 (stereo not drawn)	4	1	33*	7	1	12	7
COc1ccc2c(CCN3C(=O)c4ccccc4C3=O)c(-c3c(CCN4C(=O)c5ccccc5C4=O)c4ccccc4n3C(=O)OC(C)(C)C)[nH]c2c1	0	0	14	5	-4	-5	.
CC1(C(=O)OCC(=O)Nc2cccc(S(=O)(=O)NC3=NCCCCC3)c2)CC1(Cl)Cl (stereo not drawn)	-5	-4	27*	0	3	-3	3
C=CCN1C=C2C(=O)C(C)(OC(=O)c3cccs3)C(=O)C=C2C=C1CCCC(=O)OC (stereo not drawn)	-2	-2	26*	6	-9	5	4
CCn1cc(CCC(=O)Nc2ccc(Oc3cccnc3)cc2)c2ccccc21	1	0	3	2	4	3	.
c1ccc(Nc2cc(Nc3ccccc3)[nH]n2)cc1	3	13	75*	8	6	-2	6
Cc1coc2c1c(C)cc1oc(=O)c(CC(=O)NCC(=O)NCC(=O)O)c(C)c12	0	-4	1	0	-6	4	.
CCOC(=O)[C@]12CCCC3=C1N(CCC3)C(=O)[C@@H](CC(=O)NCCCN1CCCC1=O)C2	2	0	1	-4	-2	4	.
C#CCCN([C@@H](CC(C)C)C(=O)OC)S(=O)(=O)c1ccc(F)cc1Br	5	2	0	0	-2	-2	.
CCOC(=O)C1=C(C)N[C@@]2(O)c3ccccc3C(=O)[C@@]12O	2	-6	36*	-1	-2	1	29*
O=S1(=O)c2c(NCc3ccco3)cccc2Oc2ccccc2CN1Cc1cn(Cc2ccc(Cl)cc2)nn1	-1	3	0	6	0	-6	.
O=C(Cc1cccs1)N(Cc1ccco1)C1(C(=O)NC2CCCCC2)CCCCC1	0	-2	14	-1	-6	-4	.
Oc1csc(Cc2nc(-c3ccc(Br)cc3)cs2)n1	-6	-3	3	1	2	-5	.
Cc1ccccc1C(=O)N(C)[C@H]1C[C@H]2c3[nH]c4c(-c5ccccc5)cccc4c3CCN2C[C@H]1[C@H](C)O	-2	-1	2	-2	-5	-1	.
COCCN1C=C2C(=O)C(C)(OC(=O)C3CCCC3)C(=O)C(c3ccccc3)=C2C=C1CCCC(=O)OC (stereo not drawn)	0	-1	30*	3	2	12	22
O=C(CSc1nn(-c2ccccc2)c(=S)s1)Nn1cnnc1	0	2	-11	-1	-2	-4	.
SMILES	LEDGF integ inh	UHRF1 binding	TDP2 inh	PRMT1 inh	MBD2 DNA inh	SIAE inh	TDP2 inh conf
COc1ccc(C2=NOC(C(=O)Nc3c(C)n(C)n(-c4ccccc4)c3=O)C2)cc1 (stereo not drawn)	-5	5	-7	4	4	-6	.
CCOC(=O)c1c(-c2ccc(Cl)cc2)csc1NC(=O)CNCc1ccco1	4	-2	32*	3	-3	0	8
Cc1cc(C(F)(F)F)nn1CC(=O)NCc1ccco1	4	3	31*	0	0	2	4
O=C(O)CN1C(=O)CSC1=S	-2	0	27*	2	3	-3	5
Fc1ccc(NC(=S)Nc2cccc3cnccc23)cc1	0	0	30*	10	0	6	-1
Cc1ccc(C2C(C#N)=C(N)Oc3n[nH]c(-c4cccnc4)c32)o1 (stereo not drawn)	3	-9	14	2	-4	3	.
COC(=O)[C@]12CCCCC=C1N(Cc1ccc(OC)cc1)C(=O)[C@@H]2CC(=O)NCc1ccccc1	-4	1	-4	6	-2	-6	.
Cc1ccc(S(=O)(=O)N2CCN(c3ncccn3)CC2)c(C)c1	-5	1	5	-3	2	-3	.
CC(Sc1nccn1C)C(=O)NC1(C#N)CCCCC1 (stereo not drawn)	4	0	0	2	0	-2	.
CN(C)c1cccc(C(=O)OCC(=O)NC2CCCC2)c1	0	-1	26*	-4	-7	7	6
Nc1cc2nn(-c3ccccc3)nc2cc1Cl	48*	0	70*	6	-12	16	47*
CCN(CC)CCN1C(=O)C(=O)/C(=C(/O)c2ccc(C)cc2)C1c1cccnc1 (stereo not drawn)	4	6	32*	3	-5	0	6
CCOc1ccc(NC2=C(OC)C(=O)c3ccccc3C2=O)cc1	6	-7	26*	4	-18	6	22
CCN(CC)CCOC(=O)C(c1ccccc1)c1ccccc1	0	0	2	0	-3	-3	.
